Values after ≈ are worked out from the molar mass of the structure shown.
Tests used:
RAW 264.7 cells [1] = assay: MTT assay, LPS-induced inflammation in RAW 264.7; format: cell-based, murine; conditions: RAW 264.7, pre-treatment 100 μM and 200 μM, then LPS; Fig. 4
How it was run: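 Mouse RAW 264.7 macrophages kept in high-glucose DMEM with 10% heat-inactivated FBS and 1% penicillin–streptomycin at 37 °C, 5% CO2. Cells seeded at 5 × 10^5 cells per mL, pretreated 1 h with test compound (100 or 200 μM), then stimulated with […] for 24 h. Medium replaced; 0.5 mg mL−1 MTT for 3 h; formazan dissolved in DMSO; OD read at 540 nm. Percent inflammation derived by subtracting percent viability relative to control.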

Aspergillus niger = assay: In vitro antifungal MIC, poison plate technique; format: cell-based
Staphylococcus aureus = assay: In vitro antibacterial MIC determination; format: cell-based
How it was run: (§1)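 Bacteria grown on nutrient agar, subcultured to log phase in nutrient broth, then diluted in sterile saline to about 10^5–10^6 CFU mL−1. Test compounds diluted in acetone, DMSO or diethyl ether (ether preferred). Saturated disks placed on spread-plated inoculum and incubated at 37 °C for 24 h. MIC determined across different compound concentrations, with streptomycin as standard.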

Rhizopus arrhizus = assay: In vitro antifungal MIC, poison plate technique; format: cell-based
[2] = test system: carrageenan-induced paw edema; assay: Carrageenan induced hind paw edema assay; format: in vivo; conditions: rat, 100 mg kg^−1 p.o., mean ± SEM
How it was run: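 Rats, six per group, acclimatized one week (25 ± 2 °C, 12 h light/dark, standard pellets, water ad libitum). […] Paw volume measured by plethysmometer displacement to the lateral malleolus at 1, 3 and 6 h. Mean ± SEM.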

RAW 264.7 cells [3] = assay: Nitrite; format: cell-based, murine; conditions: RAW 264.7, 100 μM and 200 μM pre-treatment; Fig. 5
How it was run: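 RAW 264.7 cells (1 × 10^6) seeded in flasks and left to adhere overnight. Pretreated 1 h with test compound (100 or 200 μM), then 100 μM LPS for 24 h at 37 °C, 5% CO2. Supernatant mixed with an equal volume of Griess reagent (0.1% naphthylethylenediamine and 1% sulfanilamide, 1:1, in 5% phosphoric acid) for 10 min in the dark at room temperature; A540 read. Nitrite quantified from a NaNO2 standard curve (0.1–6.25 μM), expressed as μmol NO2−/mg protein. Triplicates.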

COX-1 = target: T1, COX-1 (Ovis aries, UniProt P05979); assay: Colorimetric COX; format: biochemical, ovine; conditions: read-out: % inhibition of COX, COX-1
T1 sequence (P05979 25-600): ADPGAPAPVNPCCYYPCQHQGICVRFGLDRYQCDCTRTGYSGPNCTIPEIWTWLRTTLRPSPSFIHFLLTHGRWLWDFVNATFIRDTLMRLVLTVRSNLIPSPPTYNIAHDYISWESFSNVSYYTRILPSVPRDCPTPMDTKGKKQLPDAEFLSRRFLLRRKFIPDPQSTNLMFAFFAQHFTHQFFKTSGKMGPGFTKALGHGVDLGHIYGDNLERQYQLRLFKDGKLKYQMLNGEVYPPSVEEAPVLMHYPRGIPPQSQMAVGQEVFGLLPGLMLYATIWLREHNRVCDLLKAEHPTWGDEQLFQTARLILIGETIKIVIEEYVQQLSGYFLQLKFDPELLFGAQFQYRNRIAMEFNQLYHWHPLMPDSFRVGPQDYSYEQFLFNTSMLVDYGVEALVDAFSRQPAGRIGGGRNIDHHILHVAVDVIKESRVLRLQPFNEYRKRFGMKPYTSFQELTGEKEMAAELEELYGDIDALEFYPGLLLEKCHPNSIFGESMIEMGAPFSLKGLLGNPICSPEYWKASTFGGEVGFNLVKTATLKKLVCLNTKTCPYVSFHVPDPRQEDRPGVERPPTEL

[4] = test system: cotton pellet induced granuloma; assay: Cotton pellets induced granuloma assay; format: in vivo; conditions: rat, 100 mg kg^−1 p.o. for 8 d, mean ± SEM
How it was run: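 Two sterile 10 mg cotton pellets implanted ventrally in rats, six per group. […] On day 9 rats were killed under excess ether. Pellets were freed of tissue and weighed wet, then dried at 55 °C for 6 h or to constant weight. Granuloma equals dry weight minus cotton weight. Mean ± SEM.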

Escherichia coli = assay: In vitro antibacterial MIC determination; format: cell-based
How it was run: as §1

Aspergillus flavus = assay: In vitro antifungal MIC, poison plate technique; format: cell-based
COX-2 = target: T2, COX-2 (Ovis aries, UniProt P79208); assay: Colorimetric COX; format: biochemical, ovine; conditions: read-out: % inhibition of COX, COX-2
T2 sequence (P79208 17-603): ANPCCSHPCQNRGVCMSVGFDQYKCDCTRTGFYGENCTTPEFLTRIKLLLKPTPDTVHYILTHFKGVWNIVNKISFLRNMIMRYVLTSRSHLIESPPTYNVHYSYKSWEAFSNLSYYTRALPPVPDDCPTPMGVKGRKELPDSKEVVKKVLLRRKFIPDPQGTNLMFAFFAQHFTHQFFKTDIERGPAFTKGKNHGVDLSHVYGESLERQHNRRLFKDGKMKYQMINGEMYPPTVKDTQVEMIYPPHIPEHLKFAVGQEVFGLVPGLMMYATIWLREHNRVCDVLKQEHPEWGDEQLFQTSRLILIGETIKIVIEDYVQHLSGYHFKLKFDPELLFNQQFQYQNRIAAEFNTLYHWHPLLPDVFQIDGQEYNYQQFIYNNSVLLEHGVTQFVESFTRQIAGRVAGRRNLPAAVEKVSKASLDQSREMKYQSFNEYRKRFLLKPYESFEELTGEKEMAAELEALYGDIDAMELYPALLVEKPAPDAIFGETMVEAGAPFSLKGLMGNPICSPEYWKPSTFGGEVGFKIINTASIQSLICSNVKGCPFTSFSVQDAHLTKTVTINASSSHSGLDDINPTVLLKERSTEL

Bacillus subtillis = assay: In vitro antibacterial MIC determination; format: cell-based
How it was run: as §1

Pseudomonas aeruginosa = assay: In vitro antibacterial MIC determination; format: cell-based
How it was run: as §1

**Q.** Which results are given for `O=S(=O)(NC[C@@H](O)[C@@H]1CCc2cc(F)ccc2O1)c1ccc(Br)cc1` [Compound 8b, 4-Bromo-N-((R)-2-((S)-6-fluorochroman-2-yl)-2-hydroxyethyl)benzenesulfonamide]?
**A.** anti-inflammatory activity against LPS induced cell death / inflammation (MTT) (RAW 264.7 cells [1]): strong anti-inflammatory activity; MIC (Aspergillus niger): 20.4 ± 0.87 µg/mL (≈ 47.4 µM); MIC (Staphylococcus aureus): 17.9 ± 0.61 µg/mL (≈ 41.6 µM); MIC (Rhizopus arrhizus): 20.2 ± 0.65 µg/mL (≈ 47 µM); Paw volume ([2]; 1 h after carrageenan): 0.52 ± 0.18 mL; Paw volume ([2]; 3 h after carrageenan): 0.80 ± 0.38 mL; Paw volume ([2]; 6 h after carrageenan): 1.06 ± 0.27 mL; inhibition of LPS-induced NO production (RAW 264.7 cells [3]): strong inhibition; inhibition at 100 µM (COX-1): 46.1 ± 0.22%; inhibition at 200 µM (COX-1): 68.78 ± 0.43%; Weight, Dry (cotton pellet) [4]: 84.10 ± 1.67 mg; Weight, Wet (cotton pellet) [4]: 182.50 ± 1.77 mg; MIC (Escherichia coli): 12.7 ± 0.87 µg/mL (≈ 29.5 µM); MIC (Aspergillus flavus): 17.81 ± 0.16 µg/mL (≈ 41.4 µM); inhibition at 100 µM (COX-2): 34.4 ± 0.66%; inhibition at 200 µM (COX-2): 60.04 ± 0.24%; MIC (Bacillus subtillis): 15.08 ± 0.08 µg/mL (≈ 35 µM); MIC (Pseudomonas aeruginosa): 22.4 ± 0.4 µg/mL (≈ 52.1 µM)

**Q.** With `O=S(=O)(NC[C@@H](O)[C@@H]1CCc2cc(F)ccc2O1)c1ccc(F)cc1F` [Compound 8f, N-((R)-2-((S)-6-Fluorochroman-2-yl)-2-hydroxyethyl)-2,4-difluorobenzenesulfonamide] as the molecule, how does the “anti-inflammatory activity against LPS induced cell death / inflammation (MTT)” value (RAW 264.7 cells [1]) read?
**A.** strong anti-inflammatory activity

**Q.** What about the MIC (Aspergillus niger) of the same molecule?
**A.** 15.7 ± 0.69 µg/mL (≈ 40.4 µM)

**Q.** And the MIC (Staphylococcus aureus)?
**A.** 19.9 ± 0.66 µg/mL (≈ 51.3 µM)

**Q.** And the MIC (Rhizopus arrhizus)?
**A.** 19 ± 0.2 µg/mL (≈ 49.2 µM)

**Q.** What about the Paw volume ([2]; 1 h after carrageenan) of the same molecule?
**A.** 0.62 ± 0.10 mL

**Q.** And the Paw volume ([2]; 3 h after carrageenan)?
**A.** 0.86 ± 0.32 mL

**Q.** And the Paw volume ([2]; 6 h after carrageenan)?
**A.** 1.10 ± 0.13 mL

**Q.** What about the “inhibition of LPS-induced NO production” value (RAW 264.7 cells [3]) of the same molecule?
**A.** strong inhibition

**Q.** And the inhibition at 100 µM (COX-1)?
**A.** 33.9 ± 1.06%

**Q.** What about the inhibition at 200 µM (COX-1) of the same molecule?
**A.** 73.85 ± 0.54%

**Q.** And the “Weight, Dry (cotton pellet)” value [4]?
**A.** 70.66 ± 2.33 mg

**Q.** What about the “Weight, Wet (cotton pellet)” value [4] of the same molecule?
**A.** 139.82 ± 2.42 mg

**Q.** And the MIC (Escherichia coli)?
**A.** 24.1 ± 1.02 µg/mL (≈ 62.1 µM)

**Q.** What about the MIC (Aspergillus flavus) of the same molecule?
**A.** 16.2 ± 0.82 µg/mL (≈ 41.8 µM)

**Q.** What about the inhibition at 100 µM (COX-2) of the same molecule?
**A.** 28.7 ± 0.07%

**Q.** What about the inhibition at 200 µM (COX-2) of the same molecule?
**A.** 52.1 ± 0.78%

**Q.** And the MIC (Bacillus subtillis)?
**A.** 16.2 ± 0.94 µg/mL (≈ 41.9 µM)

**Q.** And the MIC (Pseudomonas aeruginosa)?
**A.** 26.8 ± 0.55 µg/mL (≈ 69.3 µM)

— publication PMC8694313 (RSC Advances, 2021)
